From paper PMC7848789 (SLAS discovery : advancing life sciences R & D, 2019)
Like-named read-outs stand apart in the source and are kept apart here. Where a SMILES comes first, the peptide text is derived from it.

Tests used:
[1] = molecular target: Recombinant human HDAC1 enzyme (Homo sapiens, UniProt Q13547); test: HDAC-Glo I/II enzymatic assay; assay type: biochemical; settings: for Activity outcome in HDAC1 enzymatic HDAC-Glo I/II assay: qHTS, 11 concentrations, active = CRC class 1 and 2 and AUC>100; for Emax: read-out: % Efficacy, HDAC-Glo: HDAC1
Recombinant human HDAC1 enzyme, sequence (Q13547 whole entry): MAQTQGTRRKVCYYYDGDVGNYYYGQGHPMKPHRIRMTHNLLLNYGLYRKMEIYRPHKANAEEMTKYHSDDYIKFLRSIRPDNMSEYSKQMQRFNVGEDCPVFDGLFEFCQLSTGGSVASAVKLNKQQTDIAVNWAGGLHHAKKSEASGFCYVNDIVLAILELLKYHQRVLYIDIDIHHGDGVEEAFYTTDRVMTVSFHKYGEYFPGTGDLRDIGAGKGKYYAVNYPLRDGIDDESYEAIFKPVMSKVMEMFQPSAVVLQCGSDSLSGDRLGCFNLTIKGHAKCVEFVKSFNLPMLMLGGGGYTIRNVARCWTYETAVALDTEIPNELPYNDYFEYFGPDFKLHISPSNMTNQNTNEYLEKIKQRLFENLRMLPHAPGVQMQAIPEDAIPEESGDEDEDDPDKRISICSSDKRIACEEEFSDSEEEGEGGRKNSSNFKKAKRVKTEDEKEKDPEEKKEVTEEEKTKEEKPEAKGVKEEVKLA

[2] = system: HDAC class I and II activity in HEK293T cells; test: HDAC-Glo I/II cellular assay in HEK293T cells; assay type: cell-based; settings: qHTS, 1 hour, active = CRC class 1 and 2 and AUC>100
[3] = molecular target: HDAC1–86b (Homo sapiens, UniProt Q13547); test: HDAC1-86b SplitLuc CETSA in HEK293T cells; assay type: binding; settings: for Activity outcome in SplitLuc CETSA (thermal stabilization of HDAC1–86b): 49°C, active = CRC class 1 and 2 and AUC>50; for Average IC50 ± SD (% Efficacy), SplitLuc CETSA: HEK293T: thermal stabilization at 49°C, n=2
HDAC1–86b, sequence (Q13547 whole entry, the tested form may be a part): as the sequence (Q13547 whole entry) above

[4] = molecular target: HDAC1-NanoLuc fusion protein (Homo sapiens, UniProt Q13547); test: HDAC1 NanoBRET target engagement assay in HEK293T cells; assay type: binding; settings: for Average IC50 ± SD, NanoBRET: HEK293T: n=2; for Average IC50 ± SD, NanoBRET: HEK293T / Activity outcome in NanoBRET (HDAC1 engagement, displacement of SAHA tracer): HEK293T; for Activity outcome in NanoBRET (HDAC1 engagement, displacement of SAHA tracer): 28.9 μM to 0.49 nM, active = CRC class 1 and 2 and AUC>100; for Emax: read-out: % Efficacy, NanoBRET: HEK293T
HDAC1-NanoLuc fusion protein, sequence (Q13547 whole entry, the tested form may be a part): as the sequence (Q13547 whole entry) above

[5] = system: HEK293T cells; test: CellTiter-Glo acute cell death counterscreen; assay type: cell-based; settings: 1 hour; at the highest concentration tested of 45.8 μM
[6] = system: HDAC class I and II activity in HeLa cells; test: HDAC-Glo I/II cellular assay in HeLa cells; assay type: cell-based; settings: qHTS; 1 hour; active = CRC class 1 and 2 and AUC>100
[7] = Fluorescence counterscreen; assay type: physicochemical; settings: excited at 450 nm, emission 500–750 nm; 610 nm channel of NanoBRET
Method in brief: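 Cell-free scan: test compound pinned into wells of growth medium alone (final DMSO 0.28 %), no cells or tracer added. Wells excited at 450 nm and emission read every 10 nm across 500–750 nm to build a full spectrum, flagging intrinsic fluorescence near the 610 nm NanoBRET acceptor channel.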

[8] = system: isolated HDAC1; settings: read-out: reported IC50 against isolated HDAC1; cited from earlier work

Row | Activity outcome in HDAC1 enzymatic HDAC-Glo I/II assay [1] | IC50 [1] | Emax [1] | SMILES | Activity outcome in HEK293T cellular HDAC-Glo I/II assay [2] | also measured
1 | active | – | – | NC(=O)c1cccc2[nH]c(-c3ccc([C@@H]4CCCN4)cc3F)nc12 [A-966492] | – | –
2 | active | – | – | Cn1cc(C(=O)Cc2ccccc2)cc1/C=C/C(=O)NO [APHA Compound 8] | either inactive or did not pass the activity cutoff | –
3 | – | 3 ± 0.2 µM | 90% | CNC(=O)c1ccccc1Sc1ccc2c(/C=C/c3ccccn3)n[nH]c2c1 [Axitinib] | – | Average IC50 ± SD (% Efficacy), SplitLuc CETSA: HEK293T [3]: Inactive; Average IC50 ± SD, NanoBRET: HEK293T [4]: Inactive
4 | most potent | – | – | COc1ccc(-c2nc(N3CCOCC3)c3sc(CN(C)c4ncc(C(=O)NO)cn4)cc3n2)cn1 [CUDC-907] | most potent | Activity outcome in SplitLuc CETSA (thermal stabilization of HDAC1–86b) [3]: most potent
5 | – | 1.1 ± 0.1 µM | 95% | CN(C)C(=O)COC(=O)Cc1ccc(OC(=O)c2ccc(NC(=N)N)cc2)cc1 [Camostat] | – | Average IC50 ± SD (% Efficacy), SplitLuc CETSA: HEK293T [3]: Inactive; IC50 [4]: 8.2 ± 1.4 µM; Activity outcome in NanoBRET (HDAC1 engagement, displacement of SAHA tracer) [4]: weakly engage HDAC1; Emax [4]: 90%
6 | – | – | – | CCS(=O)(=O)N1CCN(c2ccc(Nc3ncc(C(N)=O)c(NC4CC4)n3)cc2)CC1 [Cerdulatinib] | – | Acute effect on HEK293T cell viability (CellTiter-Glo) [5]: reduced HEK293T cell viability
7 | active | – | – | Nc1cc(F)ccc1NC(=O)c1ccc(CNC(=O)/C=C/c2cccnc2)cc1 [Chidamide] | relatively weak activity (below the activity cutoff) | Activity outcome in HeLa cellular HDAC-Glo I/II assay [6]: relatively weak activity (below the activity cutoff)
8 | – | – | – | O=C(/C=C/c1ccc(CN(CCO)CCc2c[nH]c3ccccc23)cc1)NO [Dacinostat] | most potent | –
9 | active | – | – | Nc1ccccc1NC(=O)c1ccc(CNC(=O)OCc2cccnc2)cc1 [Entinostat] | relatively weak activity (below the activity cutoff) | Activity outcome in HeLa cellular HDAC-Glo I/II assay [6]: relatively weak activity (below the activity cutoff)
10 | inactive | – | – | O=C(CCCCCCSc1ccc2ccccc2c1)NO [HNHA] | inactive | –
11 | weak activity | – | – | O=C(NO)c1ccc(CC(=O)N(CCO)c2ccccc2)cc1 [HPOB] | weak activity | Activity outcome in SplitLuc CETSA (thermal stabilization of HDAC1–86b) [3]: did not pass the activity cutoff; Activity outcome in NanoBRET (HDAC1 engagement, displacement of SAHA tracer) [4]: did not pass the activity cutoff
12 | – | 3 ± 0.2 µM | 96% | Cc1oncc1C(=O)Nc1ccc(C(F)(F)F)cc1 [Leflunomide] | – | Average IC50 ± SD (% Efficacy), SplitLuc CETSA: HEK293T [3]: Inactive; Average IC50 ± SD, NanoBRET: HEK293T [4]: Inactive
13 | active | – | – | C=C1CN(Cc2ccc(C(=O)Nc3ccccc3N)cc2)C(=O)c2ccccc21 [MI 192] | relatively weak activity (below the activity cutoff) | IC50 [8]: 4.8 µM; Activity outcome in HeLa cellular HDAC-Glo I/II assay [6]: relatively weak activity (below the activity cutoff); Activity outcome in NanoBRET (HDAC1 engagement, displacement of SAHA tracer) [4]: engage HDAC1 in cells; IC50 ([1]; read-out: IC50 in the enzymatic assay (HDAC1), HDAC-Glo I/II, Epigenetic-Focused collection): 0.08 µM
14 | – | 1.3 ± 0.1 µM | 97% | N=C(N)c1ccc2cc(OC(=O)c3ccc(N=C(N)N)cc3)ccc2c1 [Nafamostat] | – | Average IC50 ± SD (% Efficacy), SplitLuc CETSA: HEK293T [3]: Inactive; IC50 [4]: 11.8 ± 2.9 µM; Activity outcome in NanoBRET (HDAC1 engagement, displacement of SAHA tracer) [4]: weakly engage HDAC1; Emax [4]: 37%
15 | – | – | – | CCCCN(Cc1ccc(C(=O)NO)cc1)C(=O)Nc1ccccc1 [Nexturastat A] | – | Activity outcome in NanoBRET (HDAC1 engagement, displacement of SAHA tracer) [4]: engagement
16 | – | 2.8 ± 0.01 µM | 99% | O=C(Nc1ccc([N+](=O)[O-])cc1Cl)c1cc(Cl)ccc1O [Niclosamide] | – | Average IC50 ± SD (% Efficacy), SplitLuc CETSA: HEK293T [3]: Inactive; Average IC50 ± SD, NanoBRET: HEK293T [4]: Inactive
17 | – | 5.1 ± 0.3 µM | 95% | CC(=O)Oc1ccccc1C(=O)Nc1ncc([N+](=O)[O-])s1 [Nitazoxanide] | – | –
18 | inactive | – | – | CC(C)C(=O)SCCCCCCC(=O)Nc1nc(-c2ccccc2)cs1 [PTACH] | showed HDAC inhibition | Activity outcome in NanoBRET (HDAC1 engagement, displacement of SAHA tracer) [4]: engagement
19 | – | – | – | O=C(CCCCCCC(=O)Nc1cccnc1)NO [Pyroximide] | inactive | –
20 | most potent | – | – | Cn1cc(CNCC2CCN(c3ncc(C(=O)NO)cn3)CC2)c2ccccc21 [Quisinostat] | most potent | Activity outcome in SplitLuc CETSA (thermal stabilization of HDAC1–86b) [3]: most potent
21 | active | – | – | COc1cc(OC)c2c(=O)[nH]c(-c3cc(C)c(OCCO)c(C)c3)nc2c1 [RVX-208] | – | –
22 | – | 1.5 ± 0.01 µM | 95% | Oc1ccc(/C=C/c2cc(O)cc(O)c2)cc1 [Resveratrol] | – | Average IC50 ± SD (% Efficacy), SplitLuc CETSA: HEK293T [3]: Inactive
23 | – | – | – | O=C(Nc1cccc(Cl)c1)Nc1ncc(CCNc2ncnc3ccsc23)s1 [SNS-314] | – | Acute effect on HEK293T cell viability (CellTiter-Glo) [5]: acute cell death; IC50 [4]: 0.549 µM; Activity outcome in NanoBRET (HDAC1 engagement, displacement of SAHA tracer) [4]: engagement
24 | active | – | – | CC(=O)Nc1ccc(C(=O)Nc2ccccc2N)cc1 [Tacedinaline] | – | Activity outcome in HeLa cellular HDAC-Glo I/II assay [6]: relatively weak activity (below the activity cutoff)
25 | – | 1.7 ± 0.01 µM | 93% | O=C(Nc1ncc([N+](=O)[O-])s1)c1cccs1 [Tenonitrozole] | – | –
26 | – | 3.8 ± 0.6 µM | 90% | c1ccc2[nH]c(-c3cscn3)nc2c1 [Thiabendazole] | – | Average IC50 ± SD (% Efficacy), SplitLuc CETSA: HEK293T [3]: Inactive; Average IC50 ± SD, NanoBRET: HEK293T [4]: Inactive
27 | weak activity | – | – | O=C(CCCCCCC(=O)Nc1ccc([C@H]2O[C@@H](CSc3nc(-c4ccccc4)c(-c4ccccc4)o3)C[C@@H](c3ccc(CO)cc3)O2)cc1)NO [Tubacin] | weak activity | Activity outcome in SplitLuc CETSA (thermal stabilization of HDAC1–86b) [3]: did not pass the activity cutoff; Activity outcome in NanoBRET (HDAC1 engagement, displacement of SAHA tracer) [4]: did not pass the activity cutoff
28 | weak activity | – | – | CN1CCc2c(c3ccccc3n2Cc2ccc(C(=O)NO)cc2)C1 [Tubastatin A] | weak activity | Activity outcome in SplitLuc CETSA (thermal stabilization of HDAC1–86b) [3]: inactive; Activity outcome in NanoBRET (HDAC1 engagement, displacement of SAHA tracer) [4]: inactive
29 | weak activity | – | – | CCCCNNC(=O)c1ccc(Br)cc1 [UF 010] | weak activity | Activity outcome in SplitLuc CETSA (thermal stabilization of HDAC1–86b) [3]: did not pass the activity cutoff; Activity outcome in NanoBRET (HDAC1 engagement, displacement of SAHA tracer) [4]: did not pass the activity cutoff

Row | SMILES | Activity outcome in HDAC1 enzymatic HDAC-Glo I/II assay [1] | IC50 [1] | Emax [1] | Activity outcome in HEK293T cellular HDAC-Glo I/II assay [2] | also measured
30 | CCCSc1ccc2nc(NC(=O)OC)[nH]c2c1 [Albendazole] | – | 7.7 ± 0.8 µM | 93% | – | –
31 | CCC(=O)CCCCC[C@@H]1NC(=O)[C@H]2CCCCN2C(=O)[C@H]([C@@H](C)CC)NC(=O)[C@H](Cc2cn(OC)c3ccccc23)NC1=O [Apicidin] | most potent | – | – | most potent | Activity outcome in SplitLuc CETSA (thermal stabilization of HDAC1–86b) [3]: most potent
32 | Nc1ccc2c(c1)CN1C(=O)c3ccccc3C1=N2 [Daniquidone] | – | 2.1 ± 0.6 µM | 92% | – | Intrinsic fluorescence [7]: fluorescence over the 500–750 nm range
33 | O=S(=O)(O)c1ccc2[nH]c(-c3ccccc3)nc2c1 [Ensulizole] | – | 2.4 ± 0.3 µM | 99% | – | –
34 | Cc1ccc(NC(=O)CCCCCC(=O)Nc2ccccc2N)cc1 [TC-H-106] | active | – | – | relatively weak activity (below the activity cutoff) | Activity outcome in HeLa cellular HDAC-Glo I/II assay [6]: relatively weak activity (below the activity cutoff); Activity outcome in HEK293T cellular HDAC-Glo I/II assay ([2]; listed as TC-H 106): either inactive or did not pass the activity cutoff
35 | O=C(CCCCC[C@@H]1NC(=O)[C@H]2CCCCN2C(=O)[C@H](Cc2ccccc2)NC(=O)[C@H](Cc2ccccc2)NC1=O)C1CO1 (some centres unmarked) [Trapoxin A] (HELM PEPTIDE1{F.F.[O=C([C@H]1CCCCN1[*:1])[*:2]].[O=C(CCCCC[C@H](N[*:1])C(=O)[*:2])C1CO1]}$PEPTIDE1,PEPTIDE1,1:R1-4:R2$$$V2.0) | most potent | – | – | most potent | Activity outcome in SplitLuc CETSA (thermal stabilization of HDAC1–86b) [3]: most potent
